Data taken from ChEMBL document CHEMBL4689842, “EUbOPEN Chemogenomics Library wave 1” (2021).
Where “and” joins values, the source holds several entries; their conditions need not be identical. Identical values can stand only once.

System: HEK-293T
Test: Multiplex assay against HEK293T;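 for Population Tubulin-Different-Phenotype (%): share of the cells with healthy nuclei that show this phenotype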
Assay type: toxicity, cell-based
Conditions: human
Outline: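 Live cells were stained at seeding with Hoechst33342, BioTracker Green Microtubule Cytoskeleton Dye, MitoTracker Red and Annexin V Alexa Fluor 680. Following compound addition, they were imaged on a CQ1 microscope at 37°C and 5% CO2 and gated by CellPathfinder machine learning into Hoechst high-intensity objects or normal cells, with normal cells split into healthy, pyknosed or fragmented nuclei and pyknosed cells into mitotic or apoptotic. Tubulin, mitochondrial-mass and membrane-permeability phenotypes are per cents of healthy-nucleus cells.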

[1] = 12 h, 1 µM, compound concentration 1 uM, replicate 1
[2] = 12 h, 1 µM, compound concentration 1 uM, replicate 2
[3] = 12 h, 10 µM, compound concentration 10 uM, replicate 1
[4] = 12 h, 10 µM, compound concentration 10 uM, replicate 2
[5] = 24 h, 1 µM, compound concentration 1 uM, replicate 1
[6] = 24 h, 1 µM, compound concentration 1 uM, replicate 2
[7] = 24 h, 10 µM, compound concentration 10 uM, replicate 1
[8] = 24 h, 10 µM, compound concentration 10 uM, replicate 2
[9] = 48 h, 1 µM, compound concentration 1 uM, replicate 1
[10] = 48 h, 1 µM, compound concentration 1 uM, replicate 2
[11] = 48 h, 10 µM, compound concentration 10 uM, replicate 1
[12] = 48 h, 10 µM, compound concentration 10 uM, replicate 2

CCC1=C[C@@H]2C[N@](C1)Cc1c([nH]c3ccccc13)[C@@](C(=O)OC)(c1cc3c(cc1OC)N(C)[C@H]1[C@@](O)(C(=O)OC)[C@H](OC(C)=O)[C@]4(CC)C=CCN5CC[C@]31[C@@H]54)C2.O=C(O)C(O)C(O)C(=O)O.O=C(O)C(O)C(O)C(=O)O [VINORELBINE TARTRATE]
Population Apoptotic (%) [1]: 25% and 14%
Population Fragmented Nuclei (%) [1]: 25% and 16%
Population Healthy Nuclei (%) [1]: 32% and 48%
Population Hoechst High Intensity Objects (%) [1]: 18% and 15%
Population Mitochondria Different-Phenotype (%) [1]: 18% and 9%
Population Mitotic Cells (%) [1]: 75% and 85%
Population Normal (%) [1]: 81% and 84%
Population Pyknosed Nuclei (%) [1]: 41% and 35%
Total Cell Count [1]: 502 and 565
Population Apoptotic (%) [2]: 17% and 8%
Population Fragmented Nuclei (%) [2]: 3% and 4%
Population Healthy Nuclei (%) [2]: 57% and 63%
Population Hoechst High Intensity Objects (%) [2]: 4% and 3%
Population Membrane Permeable-Phenotype (%) [2]: 12% and 0%
Population Mitochondria Different-Phenotype (%) [2]: 27% and 14%
Population Mitotic Cells (%) [2]: 83% and 91%
Population Normal (%) [2]: 95% and 96%
Population Pyknosed Nuclei (%) [2]: 38% and 31%
Total Cell Count [2]: 945 and 1247
Population Apoptotic (%) [3]: 31% and 19%
Population Fragmented Nuclei (%) [3]: 29% and 13%
Population Healthy Nuclei (%) [3]: 22% and 49%
Population Hoechst High Intensity Objects (%) [3]: 19% and 15%
Population Mitochondria Different-Phenotype (%) [3]: 13% and 9%
Population Mitotic Cells (%) [3]: 68% and 80%
Population Normal (%) [3]: 80% and 84%
Population Pyknosed Nuclei (%) [3]: 48% and 37%
Total Cell Count [3]: 499 and 592
Population Apoptotic (%) [4]: 13% and 7%
Population Fragmented Nuclei (%) [4]: 3%
Population Healthy Nuclei (%) [4]: 54% and 62%
Population Hoechst High Intensity Objects (%) [4]: 2%
Population Membrane Permeable-Phenotype (%) [4]: 10% and 0%
Population Mitochondria Different-Phenotype (%) [4]: 22% and 16%
Population Mitotic Cells (%) [4]: 86% and 92%
Population Normal (%) [4]: 97%
Population Pyknosed Nuclei (%) [4]: 41% and 33%
Total Cell Count [4]: 964 and 1090
Population Apoptotic (%) [5]: 13% and 28%
Population Fragmented Nuclei (%) [5]: 15% and 27%
Population Healthy Nuclei (%) [5]: 47% and 33%
Population Hoechst High Intensity Objects (%) [5]: 12% and 20%
Population Membrane Permeable-Phenotype (%) [5]: 0% and 13%
Population Mitotic Cells (%) [5]: 86% and 71%
Population Normal (%) [5]: 87% and 79%
Population Pyknosed Nuclei (%) [5]: 36% and 38%
Total Cell Count [5]: 530 and 459
Population Apoptotic (%) [6]: 14% and 8%
Population Fragmented Nuclei (%) [6]: 7% and 9%
Population Healthy Nuclei (%) [6]: 36% and 69%
Population Hoechst High Intensity Objects (%) [6]: 6% and 3%
Population Membrane Permeable-Phenotype (%) [6]: 8%
Population Mitochondria Different-Phenotype (%) [6]: 28%
Population Mitotic Cells (%) [6]: 85% and 91%
Population Normal (%) [6]: 93% and 96%
Population Pyknosed Nuclei (%) [6]: 55% and 21%
Total Cell Count [6]: 914 and 1303
Population Apoptotic (%) [7]: 20% and 38%
Population Fragmented Nuclei (%) [7]: 16% and 29%
Population Healthy Nuclei (%) [7]: 45% and 26%
Population Hoechst High Intensity Objects (%) [7]: 9% and 20%
Population Mitochondria Different-Phenotype (%) [7]: 10% and 13%
Population Mitotic Cells (%) [7]: 79% and 61%
Population Normal (%) [7]: 90% and 79%
Population Pyknosed Nuclei (%) [7]: 37% and 44%
Total Cell Count [7]: 529 and 482
Population Apoptotic (%) [8]: 11% and 5%
Population Fragmented Nuclei (%) [8]: 3% and 6%
Population Healthy Nuclei (%) [8]: 37% and 72%
Population Hoechst High Intensity Objects (%) [8]: 3% and 2%
Population Membrane Permeable-Phenotype (%) [8]: 9% and 0%
Population Mitotic Cells (%) [8]: 88% and 94%
Population Normal (%) [8]: 96% and 97%
Population Pyknosed Nuclei (%) [8]: 58% and 21%
Total Cell Count [8]: 920 and 1144

CC(C)c1noc(N2CCC(COc3ccc(-c4ccc(S(C)(=O)=O)cc4)nc3)CC2)n1 [GSK-1292263]
Population Apoptotic (%) [1]: 36%
Population Fragmented Nuclei (%) [1]: 14%
Population Healthy Nuclei (%) [1]: 31%
Population Hoechst High Intensity Objects (%) [1]: 14%
Population Membrane Permeable-Phenotype (%) [1]: 8%
Population Mitochondria Different-Phenotype (%) [1]: 65%
Population Mitotic Cells (%) [1]: 63%
Population Normal (%) [1]: 85%
Population Pyknosed Nuclei (%) [1]: 54%
Population Tubulin-Different-Phenotype (%) [1]: 34%
Total Cell Count [1]: 304
Population Apoptotic (%) [2]: 12%
Population Fragmented Nuclei (%) [2]: 2%
Population Healthy Nuclei (%) [2]: 50%
Population Hoechst High Intensity Objects (%) [2]: 1%
Population Membrane Permeable-Phenotype (%) [2]: 7%
Population Mitochondria Different-Phenotype (%) [2]: 15%
Population Mitotic Cells (%) [2]: 87%
Population Normal (%) [2]: 98%
Population Pyknosed Nuclei (%) [2]: 46%
Population Tubulin-Different-Phenotype (%) [2]: 16%
Total Cell Count [2]: 228
Population Apoptotic (%) [3]: 50%
Population Fragmented Nuclei (%) [3]: 14%
Population Healthy Nuclei (%) [3]: 11%
Population Hoechst High Intensity Objects (%) [3]: 18%
Population Membrane Permeable-Phenotype (%) [3]: 16%
Population Mitochondria Different-Phenotype (%) [3]: 68%
Population Mitotic Cells (%) [3]: 50%
Population Normal (%) [3]: 81%
Population Pyknosed Nuclei (%) [3]: 74%
Population Tubulin-Different-Phenotype (%) [3]: 72%
Total Cell Count [3]: 276
Population Apoptotic (%) [4]: 13%
Population Fragmented Nuclei (%) [4]: 7%
Population Healthy Nuclei (%) [4]: 20%
Population Hoechst High Intensity Objects (%) [4]: 12%
Population Membrane Permeable-Phenotype (%) [4]: 8%
Population Mitochondria Different-Phenotype (%) [4]: 26%
Population Mitotic Cells (%) [4]: 86%
Population Normal (%) [4]: 87%
Population Pyknosed Nuclei (%) [4]: 72%
Population Tubulin-Different-Phenotype (%) [4]: 26%
Total Cell Count [4]: 131
Population Apoptotic (%) [5]: 39%
Population Fragmented Nuclei (%) [5]: 15%
Population Healthy Nuclei (%) [5]: 32%
Population Hoechst High Intensity Objects (%) [5]: 19%
Population Membrane Permeable-Phenotype (%) [5]: 2%
Population Mitochondria Different-Phenotype (%) [5]: 57%
Population Mitotic Cells (%) [5]: 60%
Population Normal (%) [5]: 80%
Population Pyknosed Nuclei (%) [5]: 51%
Population Tubulin-Different-Phenotype (%) [5]: 37%
Total Cell Count [5]: 316
Population Apoptotic (%) [6]: 15%
Population Fragmented Nuclei (%) [6]: 6%
Population Healthy Nuclei (%) [6]: 62%
Population Hoechst High Intensity Objects (%) [6]: 3%
Population Membrane Permeable-Phenotype (%) [6]: 8%
Population Mitochondria Different-Phenotype (%) [6]: 14%
Population Mitotic Cells (%) [6]: 84%
Population Normal (%) [6]: 96%
Population Pyknosed Nuclei (%) [6]: 31%
Population Tubulin-Different-Phenotype (%) [6]: 31%
Total Cell Count [6]: 270
Population Apoptotic (%) [7]: 58%
Population Fragmented Nuclei (%) [7]: 15%
Population Healthy Nuclei (%) [7]: 12%
Population Hoechst High Intensity Objects (%) [7]: 23%
Population Membrane Permeable-Phenotype (%) [7]: 7%
Population Mitochondria Different-Phenotype (%) [7]: 78%
Population Mitotic Cells (%) [7]: 41%
Population Normal (%) [7]: 76%
Population Pyknosed Nuclei (%) [7]: 72%
Population Tubulin-Different-Phenotype (%) [7]: 75%
Total Cell Count [7]: 298
Population Apoptotic (%) [8]: 14%
Population Fragmented Nuclei (%) [8]: 7%
Population Healthy Nuclei (%) [8]: 38%
Population Hoechst High Intensity Objects (%) [8]: 9%
Population Membrane Permeable-Phenotype (%) [8]: 4%
Population Mitochondria Different-Phenotype (%) [8]: 32%
Population Mitotic Cells (%) [8]: 85%
Population Normal (%) [8]: 90%
Population Pyknosed Nuclei (%) [8]: 53%
Population Tubulin-Different-Phenotype (%) [8]: 55%
Total Cell Count [8]: 139
Population Apoptotic (%) [9]: 37%
Population Fragmented Nuclei (%) [9]: 16%
Population Healthy Nuclei (%) [9]: 41%
Population Hoechst High Intensity Objects (%) [9]: 14%
Population Membrane Permeable-Phenotype (%) [9]: 4%
Population Mitochondria Different-Phenotype (%) [9]: 32%
Population Mitotic Cells (%) [9]: 62%
Population Normal (%) [9]: 85%
Population Pyknosed Nuclei (%) [9]: 42%
Population Tubulin-Different-Phenotype (%) [9]: 35%
Total Cell Count [9]: 377
Population Apoptotic (%) [10]: 14%
Population Fragmented Nuclei (%) [10]: 4%
Population Healthy Nuclei (%) [10]: 80%
Population Hoechst High Intensity Objects (%) [10]: 4%
Population Membrane Permeable-Phenotype (%) [10]: 8%
Population Mitochondria Different-Phenotype (%) [10]: 3%
Population Mitotic Cells (%) [10]: 85%
Population Normal (%) [10]: 95%
Population Pyknosed Nuclei (%) [10]: 14%
Population Tubulin-Different-Phenotype (%) [10]: 22%
Total Cell Count [10]: 482
Population Apoptotic (%) [11]: 63%
Population Fragmented Nuclei (%) [11]: 24%
Population Healthy Nuclei (%) [11]: 10%
Population Hoechst High Intensity Objects (%) [11]: 25%
Population Membrane Permeable-Phenotype (%) [11]: 8%
Population Mitochondria Different-Phenotype (%) [11]: 37%
Population Mitotic Cells (%) [11]: 36%
Population Normal (%) [11]: 74%
Population Pyknosed Nuclei (%) [11]: 64%
Population Tubulin-Different-Phenotype (%) [11]: 58%
Total Cell Count [11]: 296
Population Apoptotic (%) [12]: 14%
Population Fragmented Nuclei (%) [12]: 8%
Population Healthy Nuclei (%) [12]: 62%
Population Hoechst High Intensity Objects (%) [12]: 3%
Population Membrane Permeable-Phenotype (%) [12]: 12%
Population Mitochondria Different-Phenotype (%) [12]: 12%
Population Mitotic Cells (%) [12]: 85%
Population Normal (%) [12]: 96%
Population Pyknosed Nuclei (%) [12]: 28%
Population Tubulin-Different-Phenotype (%) [12]: 54%
Total Cell Count [12]: 176
